# Results published in ChEMBL document CHEMBL4715744, “Concise synthesis of carbazole-1,4-quinones and evaluation of their antiproliferative activity against HCT-116 and HL-60 cells” (Eur J Med Chem, 2016).
# pIC50: −log10 of the molar value.
# Tests used:
# HCT-116 = test: Cytotoxicity against human HCT-116 cells assessed as reduction in cell viability incubated for 48 hrs by MTT assay; format: functional, cell-based; settings: HCT-116, 48 h
# Summary of the method: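 Antiproliferative test on HCT-116 colon tumour cells, read out by MTT; activity expressed as IC50.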
# HL-60 = test: Cytotoxicity against human HL-60 cells assessed as reduction in cell viability incubated for 48 hrs by WST-1 assay; format: functional, cell-based; settings: HL-60, 48 h
# Summary of the method: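 HL-60 promyelocytic leukaemia cells, with proliferation read out by WST-1; activity expressed as IC50.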
Structure (SMILES),pIC50 (HCT-116),pIC50 (HL-60)
O=C1C=CC(=O)c2c1[nH]c1ccccc21,6.12,6.00
CC1=CC(=O)c2[nH]c3ccc(C(F)(F)F)cc3c2C1=O,6.04,5.95
CC1=CC(=O)c2[nH]c3ccc(F)cc3c2C1=O,5.57,5.36
COc1cc2[nH]c3c(c2cc1OC)C(=O)C(C)=CC3=O,5.39,5.05
CC1=CC(=O)c2[nH]c3cc(Cl)ccc3c2C1=O,6.05,< 5.00
COCn1c2c(c3ccccc31)C(=O)C=C(C)C2=O,< 5.00,< 5.00
COc1cc(OC)c2c3c([nH]c2c1)C(=O)C=C(C)C3=O,< 5.00,5.14
COCn1c2c(c3ccccc31)C(=O)C=CC2=O,5.88,5.86
CC1=CC(=O)c2[nH]c3cc([N+](=O)[O-])ccc3c2C1=O,5.86,5.80
COc1cc(OC)c2[nH]c3c(c2c1)C(=O)C(C)=CC3=O,5.44,5.42
CC1=CC(=O)c2[nH]c3cc(C)ccc3c2C1=O,6.00,5.16
COc1ccc(OC)c2c3c([nH]c12)C(=O)C=C(C)C3=O,5.73,5.64
CC1=CC(=O)c2[nH]c3ccc([N+](=O)[O-])cc3c2C1=O,6.24,5.99
CC1=CC(=O)c2[nH]c3cc(F)ccc3c2C1=O,6.00,5.83
COc1ccc2[nH]c3c(c2c1OC)C(=O)C(C)=CC3=O,< 5.00,< 5.00
CC1=CC(=O)c2[nH]c3cc4ccccc4cc3c2C1=O,< 5.00,5.28
CC1=CC(=O)c2[nH]c3cc(C(F)(F)F)ccc3c2C1=O,< 5.00,5.22
COCn1c2c(c3ccccc31)C(=O)C(C)=CC2=O,5.19,5.41
CC1=CC(=O)c2[nH]c3ccc4ccccc4c3c2C1=O,< 5.00,< 5.00
CC1=CC(=O)c2[nH]c3ccc(C)cc3c2C1=O,5.69,< 5.00
COc1ccc2[nH]c3c(c2c1)C(=O)C(C)=CC3=O,5.80,5.47
COc1ccc2c3c([nH]c2c1)C(=O)C=C(C)C3=O,6.00,5.76
CC1=CC(=O)c2[nH]c3ccc(Cl)cc3c2C1=O,5.66,5.89
CC1=CC(=O)c2[nH]c3ccccc3c2C1=O [MURRAYAQUINONE A],5.43,5.52
